Results pooled from the literature.
Protocols differ between the studies behind these lines. pIC50: −log10 of the molar value.
Read-out: cell growth or viability

CC(C)C[C@H](NC(=O)[C@H](Cc1ccccc1)NC(=O)c1cnccn1)B(O)O — pIC50 (SK-N-SH; ATP luminescence): 8.10
CSc1nc(/N=C/c2cccc(O)c2)n(-c2ccc(C(=O)O)cc2)n1 — pIC50 (RPE-1; MTT): 4.46
CN(C)CCCOc1cc(NC(=O)c2cc(Cl)cc(C(=O)Nc3cc(OCCCN(C)C)c4ccccc4n3)n2)nc2ccccc12 — pIC50 (U2OS; ATP luminescence; 72 h): 5.74
N[C@@H](CC(=O)N1CCN(C(c2ccc(F)cc2)c2ccc(F)cc2)CC1)C(=O)N1Cc2ccccc2C1 — pIC50 (SKM-1; ATP luminescence; 48 h): 6.46
COc1cc(-c2ncn(/C=C\C(=O)OC(C)C)n2)cc(C(F)(F)F)c1 — pIC50 (NB-4; 72 h): 6.77
O=C(O)c1ccc(-n2nc(Oc3ccccc3)nc2/N=C/c2cc([N+](=O)[O-])ccc2O)cc1 — pIC50 (RPE-1; MTT): 4.57
COc1cc(Nc2nccc(-c3cnn4nc(OC)ccc34)n2)cc(C(F)(F)F)c1 — pIC50 (SK-N-SH; ATP luminescence): 6.01
NCCCOc1cc(NC(=O)c2cc(Cl)cc(C(=O)Nc3cc(OCCCN)c4ccccc4n3)n2)nc2ccccc12 — pIC50 (U2OS; ATP luminescence; 72 h): 6.52
COC(=O)c1ccc(-n2nc(SC)nc2N)cc1 — pIC50 (RPE-1; MTT): 4.43
CC1=CC(C)(C)N(Cc2ccccc2)c2ccc(O)cc21 — pIC50 (PLC5; MTT; 72 h): 4.96
CN1c2ccccc2C(=O)N2[C@H](C(=O)Nc3ccc(/C=C/C(=O)NO)cc3)Cc3c([nH]c4ccccc34)[C@@H]12 — pIC50 (HEL): 6.47
O=C(Nc1cc(OCCN2CCCC2)c2ccccc2n1)c1cc(OCCN2CCCC2)cc(C(=O)Nc2cc(OCCN3CCCC3)c3ccccc3n2)n1 — pIC50 (U2OS; ATP luminescence; 72 h): 5.68
CC(C)[C@H](N)C(=O)N1CCC[C@H]1B(O)O — pIC50 (HEL; ATP luminescence; 48 h): < 4.22
NCCCOc1cc(NC(=O)c2cccc(C(=O)Nc3cc(OCCCN)c4ccccc4n3)n2)nc2ccccc12 — pIC50 (U2OS; ATP luminescence; 72 h): 5.82
FC(F)(F)c1ccc(C(c2c[nH]c3ccccc23)c2c[nH]c3ccccc23)cc1 — pIC50 (U2OS; ATP luminescence; 22 h): 4.90
O=C(Nc1cc(OCCN2CCCC2)c2ccccc2n1)c1cc(Cl)cc(C(=O)Nc2cc(OCCN3CCCC3)c3ccccc3n2)n1 — pIC50 (U2OS; ATP luminescence; 72 h): 5.64
COc1cc(C)c(-c2c(C)cc(OC)c3c(=O)cc(-c4ccc(Br)cc4)oc23)c2oc(-c3ccc(Br)cc3)cc(=O)c12 — pIC50 (HeLa; MTT; 48 h): 4.45
CSc1nc(/N=C/c2cc([N+](=O)[O-])ccc2O)n(-c2ccc(C(=O)O)cc2)n1 — pIC50 (RPE-1; MTT): 4.62
COC(=O)C(C)n1c(C=O)ccc1CO (centres unmarked) — pIC50 (Hepa-1c1c7; crystal violet; 48 h): < 4.00
Cc1ccc(C(=O)Nc2ccc(Oc3cc4cnn(C)c4cc3-c3cn[nH]c3)c(F)c2)c(=O)n1-c1ccc(F)cc1 — pIC50 (Hs746T; ATP luminescence): 7.47
C[S@@+]([O-])CCCCN=C=S — pIC50 (Hepa-1c1c7): 4.82
COc1cc(/C=N/c2nc(SC)nn2-c2ccc(C(=O)O)cc2)ccc1O — pIC50 (RPE-1; MTT): 4.53
C#CCOc1cc(C(=O)Nc2cc(OCCN)c3ccccc3n2)nc(C(=O)Nc2cc(OCCN)c3ccccc3n2)c1 — pIC50 (U2OS; ATP luminescence; 72 h): 5.31
CSc1nc(N)n(-c2ccc(C(=O)O)cc2)n1 — pIC50 (RPE-1; MTT): 4.38
CN(C)CCCOc1cc(NC(=O)c2cccc(C(=O)Nc3cc(OCCCN(C)C)c4ccccc4n3)n2)nc2ccccc12 — pIC50 (U2OS; ATP luminescence; 72 h): 5.68
COc1ccc(O)c(/C=N/c2nc(Oc3ccccc3)nn2-c2ccc(C(=O)O)cc2)c1 — pIC50 (RPE-1; MTT): 4.48
CC[C@@H](C)[C@H](N)C(=O)N1Cc2ccccc2C1 — pIC50 (SKM-1; ATP luminescence; 48 h): 6.74
CS(=O)(=O)c1nc(N)n(-c2ccc(C(=O)O)cc2)n1 — pIC50 (RPE-1; MTT): 4.47
NCCCOc1cc(NC(=O)c2cc(OCc3c[nH]nn3)cc(C(=O)Nc3cc(OCCCN)c4ccccc4n3)n2)nc2ccccc12 — pIC50 (U2OS; ATP luminescence; 72 h): < 4.40
